Test results from ChEMBL document CHEMBL3608218, “Optimization of a Dibenzodiazepine Hit to a Potent and Selective Allosteric PAK1 Inhibitor” (ACS Med Chem Lett, 2015).
In brackets after ≈: the same amount, converted by molar mass. Activity calls are given as the source filed them. No cut-off for these calls is given here.

How the values were obtained:
[1] = biological target: T1, Serine/threonine-protein kinase PAK 4 (Homo sapiens, UniProt O96013); experiment: Binding affinity to PAK4 (unknown origin) expressed in HEK293 cells after 1 hr by qPCR analysis; type: cell-based
[2] = biological target: T2, Serine/threonine-protein kinase PAK 1 (Homo sapiens, UniProt Q13153); experiment: Binding affinity to PAK1 (unknown origin) expressed in HEK293 cells after 1 hr by qPCR analysis; type: cell-based
[3] = biological target: T2, Serine/threonine-protein kinase PAK 1; experiment: Inhibition of wild type dephosphorylated form of PAK1 (249 to 545) (unknown origin) expressed in Escherichia coli using 5-Fluo-Ahx-AKRRRLSSLRA-COOH as substrate preincubated for 60 mins followed by substrate addition measured after 60 mins by Caliper assay
[4] = biological target: T3, Serine/threonine-protein kinase PAK 6 (Homo sapiens, UniProt Q9NQU5); experiment: Binding affinity to PAK6 (unknown origin) expressed in HEK293 cells after 1 hr by qPCR analysis; type: cell-based
[5] = biological target: T4, Serine/threonine-protein kinase PAK 2 (Homo sapiens, UniProt Q13177); experiment: Binding affinity to PAK2 (unknown origin) expressed in HEK293 cells after 1 hr by qPCR analysis; type: cell-based
[6] = biological target: Serine/threonine-protein kinase PAK 3 (Homo sapiens, UniProt O75914); experiment: Binding affinity to PAK3 (unknown origin) expressed in HEK293 cells after 1 hr by qPCR analysis; type: cell-based
[7] = Aqueous solubility of the compound at pH 6.8; type: physicochemical; settings: buffer
[8] = biological target: T5, Muscarinic acetylcholine receptor M1 (Homo sapiens, UniProt P11229); experiment: Inhibition of recombinant human muscarinic M1 receptor
T5 sequence (P11229 whole entry): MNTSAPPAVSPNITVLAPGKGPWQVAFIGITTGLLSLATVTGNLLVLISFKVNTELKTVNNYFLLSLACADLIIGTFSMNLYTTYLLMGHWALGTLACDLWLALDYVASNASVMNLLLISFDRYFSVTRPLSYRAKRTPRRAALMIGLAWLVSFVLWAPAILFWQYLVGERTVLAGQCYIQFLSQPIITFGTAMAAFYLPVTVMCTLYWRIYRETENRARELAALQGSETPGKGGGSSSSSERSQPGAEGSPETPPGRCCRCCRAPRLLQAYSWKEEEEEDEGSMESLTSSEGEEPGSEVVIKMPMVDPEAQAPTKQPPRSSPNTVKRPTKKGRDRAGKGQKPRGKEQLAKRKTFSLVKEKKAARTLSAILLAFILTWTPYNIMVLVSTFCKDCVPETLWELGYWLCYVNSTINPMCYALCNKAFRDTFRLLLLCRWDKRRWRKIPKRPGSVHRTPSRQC

Histamine H1 receptor = Histamine H1 receptor (Homo sapiens, UniProt P35367); experiment: Inhibition of recombinant human histamine H1 receptor
[9] = biological target: T2, Serine/threonine-protein kinase PAK 1; experiment: Inhibition of wild type phosphorylated form of PAK1 (249 to 545) (unknown origin) expressed in Escherichia coli using 5-Fluo-Ahx-AKRRRLSSLRA-COOH as substrate preincubated for 60 mins followed by substrate addition measured after 60 mins by Caliper assay
[10] = biological target: T2, Serine/threonine-protein kinase PAK 1; experiment: Non-ATP competitive inhibition of full-length human PAK1 assessed as phosphate incorporation onto MBP preincubated for 5 mins followed by Cdc42, MBP, and mixture of ATP and [32P]-gamma-ATP addition measured after 20 mins by scintillation counting analysis
[11] = biological target: T3, Serine/threonine-protein kinase PAK 6; experiment: Inhibition of full length human PAK6 assessed as phosphate incorporation onto MBP preincubated for 5 mins followed by Cdc42, MBP, and mixture of ATP and [32P]-gamma-ATP addition measured after 20 mins by scintillation counting analysis
[12] = biological target: Serine/threonine-protein kinase PAK 5 (Homo sapiens, UniProt Q9P286); experiment: Inhibition of full length PAK5 (unknown origin) expressed in HEK293 cells assessed as phosphate incorporation onto MBP preincubated for 5 mins followed by Cdc42, MBP, and mixture of ATP and [32P]-gamma-ATP addition measured after 20 mins by scintillation counting analysis; type: cell-based
[13] = biological target: T1, Serine/threonine-protein kinase PAK 4; experiment: Inhibition of PAK4 kinase domain (300 to 591) (unknown origin) assessed as phosphate incorporation onto MBP preincubated for 5 mins followed by Cdc42, MBP, and mixture of ATP and [32P]-gamma-ATP addition measured after 20 mins by scintillation counting analysis
[14] = biological target: T4, Serine/threonine-protein kinase PAK 2; settings: SU8686, 0.009 to 20 uM
[15] = biological target: T4, Serine/threonine-protein kinase PAK 2; settings: SU8686, 0.21 uM
[16] = Half life in rat liver microsomes; type: ADME
Cytochrome P450 3A4 = Cytochrome P450 3A4 (Homo sapiens, UniProt P08684); experiment: Inhibition of CYP3A4 midazolam site (unknown origin); type: ADME
Cytochrome P450 2D6 = Cytochrome P450 2D6 (Homo sapiens, UniProt P10635); experiment: Inhibition of CYP2D6 (unknown origin); type: ADME
[17] = Permeability of the compound by PAMPA; type: physicochemical
Procedure, shortened: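 PAMPA permeability was expressed as a calculated fraction absorbed (cFA).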

[18] = Apparent permeability across apical to basolateral side in human Caco2 cells; type: ADME, cell-based; settings: Caco-2
[19] = Aqueous solubility of the compound at pH 4; type: physicochemical; settings: buffer
Cytochrome P450 2C9 = Cytochrome P450 2C9 (Homo sapiens, UniProt P11712); experiment: Inhibition of CYP2C9 (unknown origin); type: ADME
[20] = biological target: T4, Serine/threonine-protein kinase PAK 2; settings: SU8686, 6 to 20 uM
SU.86.86 [21] = experiment: Cytotoxicity against human SU8686 cells assessed as growth inhibition at 0.21 uM after 5 days by CTG assay in presence of PAK2 shRNA; type: functional, cell-based
SU.86.86 [22] = experiment: Cytotoxicity against human SU8686 cells assessed as growth inhibition at >2 uM after 5 days by CTG assay; type: functional, cell-based

T2 sequence (Q13153 whole entry): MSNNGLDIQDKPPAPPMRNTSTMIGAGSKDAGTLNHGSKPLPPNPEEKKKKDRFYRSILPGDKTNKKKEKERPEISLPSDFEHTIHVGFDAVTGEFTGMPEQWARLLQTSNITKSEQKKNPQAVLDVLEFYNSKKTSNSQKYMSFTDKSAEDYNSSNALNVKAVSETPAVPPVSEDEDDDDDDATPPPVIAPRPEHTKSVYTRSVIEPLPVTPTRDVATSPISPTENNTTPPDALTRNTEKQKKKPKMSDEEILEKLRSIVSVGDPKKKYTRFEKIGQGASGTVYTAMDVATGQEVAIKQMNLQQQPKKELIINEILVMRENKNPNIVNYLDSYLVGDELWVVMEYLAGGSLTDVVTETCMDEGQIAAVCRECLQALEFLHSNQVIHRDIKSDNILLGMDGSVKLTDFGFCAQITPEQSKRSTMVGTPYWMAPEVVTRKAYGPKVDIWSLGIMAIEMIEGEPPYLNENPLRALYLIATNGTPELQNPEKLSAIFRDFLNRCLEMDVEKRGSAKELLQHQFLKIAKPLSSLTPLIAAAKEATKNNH
Sequence of Serine/threonine-protein kinase PAK 3 (O75914 whole entry): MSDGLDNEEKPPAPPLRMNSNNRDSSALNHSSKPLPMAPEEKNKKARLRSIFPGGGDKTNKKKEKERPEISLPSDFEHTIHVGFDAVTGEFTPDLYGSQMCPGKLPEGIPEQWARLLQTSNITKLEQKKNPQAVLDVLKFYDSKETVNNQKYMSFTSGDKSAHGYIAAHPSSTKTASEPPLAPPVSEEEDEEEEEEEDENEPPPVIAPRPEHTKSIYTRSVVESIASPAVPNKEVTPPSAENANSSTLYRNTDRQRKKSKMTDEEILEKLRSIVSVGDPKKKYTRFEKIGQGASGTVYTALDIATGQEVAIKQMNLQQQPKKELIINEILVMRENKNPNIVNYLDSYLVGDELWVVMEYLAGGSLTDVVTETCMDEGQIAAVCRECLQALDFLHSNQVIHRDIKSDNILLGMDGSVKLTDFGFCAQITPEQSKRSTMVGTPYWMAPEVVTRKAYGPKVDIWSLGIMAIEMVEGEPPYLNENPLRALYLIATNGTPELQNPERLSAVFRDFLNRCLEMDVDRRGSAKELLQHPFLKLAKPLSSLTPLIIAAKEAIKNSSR
T3 sequence (Q9NQU5 whole entry): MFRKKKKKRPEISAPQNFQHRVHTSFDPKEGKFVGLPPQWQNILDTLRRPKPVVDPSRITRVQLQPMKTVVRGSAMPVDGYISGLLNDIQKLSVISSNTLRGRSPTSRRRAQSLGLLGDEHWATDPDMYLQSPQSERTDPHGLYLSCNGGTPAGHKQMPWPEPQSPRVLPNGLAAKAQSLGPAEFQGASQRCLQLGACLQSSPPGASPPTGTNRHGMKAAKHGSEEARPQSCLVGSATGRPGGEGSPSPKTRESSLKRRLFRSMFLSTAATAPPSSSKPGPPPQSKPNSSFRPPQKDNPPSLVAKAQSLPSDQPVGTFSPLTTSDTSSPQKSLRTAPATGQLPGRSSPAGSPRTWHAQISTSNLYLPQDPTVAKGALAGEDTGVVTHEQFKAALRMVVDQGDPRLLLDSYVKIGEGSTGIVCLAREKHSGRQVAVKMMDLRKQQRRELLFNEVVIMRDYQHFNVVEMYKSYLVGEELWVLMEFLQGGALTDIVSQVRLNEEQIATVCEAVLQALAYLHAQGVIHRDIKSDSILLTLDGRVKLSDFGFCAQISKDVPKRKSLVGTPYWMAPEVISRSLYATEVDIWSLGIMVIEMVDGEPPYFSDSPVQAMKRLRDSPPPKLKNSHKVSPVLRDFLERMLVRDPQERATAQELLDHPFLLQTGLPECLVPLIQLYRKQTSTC
T4 sequence (Q13177 whole entry): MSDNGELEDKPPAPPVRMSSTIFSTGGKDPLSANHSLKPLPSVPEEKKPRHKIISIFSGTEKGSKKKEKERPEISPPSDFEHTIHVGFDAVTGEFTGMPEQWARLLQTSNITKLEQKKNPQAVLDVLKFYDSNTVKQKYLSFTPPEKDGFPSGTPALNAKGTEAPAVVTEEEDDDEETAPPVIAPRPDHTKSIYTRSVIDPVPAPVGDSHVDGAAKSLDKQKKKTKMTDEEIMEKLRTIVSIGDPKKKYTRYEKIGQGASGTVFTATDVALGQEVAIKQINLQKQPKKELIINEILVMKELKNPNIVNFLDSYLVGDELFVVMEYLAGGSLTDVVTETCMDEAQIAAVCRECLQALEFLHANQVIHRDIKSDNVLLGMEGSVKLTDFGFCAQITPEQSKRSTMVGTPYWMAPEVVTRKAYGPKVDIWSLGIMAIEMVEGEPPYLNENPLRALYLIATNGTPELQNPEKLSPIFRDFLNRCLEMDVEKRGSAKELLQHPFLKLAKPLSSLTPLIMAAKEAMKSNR
T1 sequence (O96013 whole entry): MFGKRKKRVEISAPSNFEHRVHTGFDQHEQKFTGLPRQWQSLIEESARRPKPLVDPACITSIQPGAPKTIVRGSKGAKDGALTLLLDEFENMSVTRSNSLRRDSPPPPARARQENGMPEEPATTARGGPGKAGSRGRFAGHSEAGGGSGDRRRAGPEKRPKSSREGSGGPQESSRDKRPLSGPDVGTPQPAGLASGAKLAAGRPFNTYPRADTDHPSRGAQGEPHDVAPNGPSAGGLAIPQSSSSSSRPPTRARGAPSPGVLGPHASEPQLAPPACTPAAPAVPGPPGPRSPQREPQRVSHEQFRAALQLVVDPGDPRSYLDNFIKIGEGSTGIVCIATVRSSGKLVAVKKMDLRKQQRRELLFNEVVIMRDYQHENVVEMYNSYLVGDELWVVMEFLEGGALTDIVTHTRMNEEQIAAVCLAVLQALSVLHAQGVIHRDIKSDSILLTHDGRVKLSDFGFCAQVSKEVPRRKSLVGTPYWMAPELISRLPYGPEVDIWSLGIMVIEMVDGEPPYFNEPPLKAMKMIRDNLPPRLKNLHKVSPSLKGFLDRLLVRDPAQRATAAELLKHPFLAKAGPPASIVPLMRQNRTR
Sequence of Histamine H1 receptor (P35367 whole entry): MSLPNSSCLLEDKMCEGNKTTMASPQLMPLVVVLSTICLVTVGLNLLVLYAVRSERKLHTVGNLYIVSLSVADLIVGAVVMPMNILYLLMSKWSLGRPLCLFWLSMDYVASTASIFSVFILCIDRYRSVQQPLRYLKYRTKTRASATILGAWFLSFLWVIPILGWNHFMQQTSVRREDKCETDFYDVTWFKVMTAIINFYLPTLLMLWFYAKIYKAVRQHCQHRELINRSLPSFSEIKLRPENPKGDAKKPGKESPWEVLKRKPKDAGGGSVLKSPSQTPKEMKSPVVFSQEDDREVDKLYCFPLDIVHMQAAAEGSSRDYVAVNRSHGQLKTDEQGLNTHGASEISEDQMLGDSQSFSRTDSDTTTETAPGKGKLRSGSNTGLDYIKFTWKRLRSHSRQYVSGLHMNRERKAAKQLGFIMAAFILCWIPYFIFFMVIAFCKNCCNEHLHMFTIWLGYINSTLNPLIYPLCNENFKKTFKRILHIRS
Sequence of Cytochrome P450 3A4 (P08684 whole entry): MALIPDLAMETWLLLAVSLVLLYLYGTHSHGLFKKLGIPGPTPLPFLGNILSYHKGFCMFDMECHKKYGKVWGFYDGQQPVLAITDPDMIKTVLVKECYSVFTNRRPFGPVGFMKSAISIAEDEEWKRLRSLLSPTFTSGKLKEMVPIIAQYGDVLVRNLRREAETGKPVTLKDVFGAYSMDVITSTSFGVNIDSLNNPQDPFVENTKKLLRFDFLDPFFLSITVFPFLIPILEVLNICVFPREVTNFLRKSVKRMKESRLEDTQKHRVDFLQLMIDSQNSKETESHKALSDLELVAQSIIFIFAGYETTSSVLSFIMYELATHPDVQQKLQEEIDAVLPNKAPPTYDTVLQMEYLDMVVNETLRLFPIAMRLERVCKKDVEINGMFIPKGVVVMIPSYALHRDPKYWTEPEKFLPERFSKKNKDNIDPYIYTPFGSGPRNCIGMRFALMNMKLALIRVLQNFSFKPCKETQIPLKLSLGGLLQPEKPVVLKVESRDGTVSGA
Sequence of Serine/threonine-protein kinase PAK 5 (Q9P286 whole entry, the tested form may be a part): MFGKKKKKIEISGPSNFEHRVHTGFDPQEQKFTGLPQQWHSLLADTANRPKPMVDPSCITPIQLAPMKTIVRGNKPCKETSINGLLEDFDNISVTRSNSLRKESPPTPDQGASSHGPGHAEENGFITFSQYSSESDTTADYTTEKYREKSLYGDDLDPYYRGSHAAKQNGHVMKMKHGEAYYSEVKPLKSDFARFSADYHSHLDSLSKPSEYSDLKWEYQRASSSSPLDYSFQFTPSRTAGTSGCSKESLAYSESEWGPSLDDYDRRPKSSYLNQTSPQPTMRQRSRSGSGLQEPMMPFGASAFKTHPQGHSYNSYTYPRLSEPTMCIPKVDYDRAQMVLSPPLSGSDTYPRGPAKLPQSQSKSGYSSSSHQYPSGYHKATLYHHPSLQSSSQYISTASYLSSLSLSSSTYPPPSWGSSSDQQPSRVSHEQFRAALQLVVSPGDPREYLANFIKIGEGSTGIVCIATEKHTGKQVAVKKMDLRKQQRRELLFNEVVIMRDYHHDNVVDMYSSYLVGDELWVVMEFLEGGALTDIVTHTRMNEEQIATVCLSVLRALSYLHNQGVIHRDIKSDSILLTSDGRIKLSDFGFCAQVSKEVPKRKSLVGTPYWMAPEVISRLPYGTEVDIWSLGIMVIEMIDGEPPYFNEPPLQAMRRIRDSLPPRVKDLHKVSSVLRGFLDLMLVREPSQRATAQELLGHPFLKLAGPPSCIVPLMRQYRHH

Kd [1] [µM]	Kd [2] [µM]	IC50 [3] [µM]	Kd [4] [µM]	Kd [5] [µM]	Kd [6] [µM]	Structure (SMILES)	solubility [7] [µM]	IC50 [8] [µM]	IC50 (Histamine H1 receptor) [µM]	also measured
> 40	0.13	0.19	> 40	> 40	> 40	CCN1c2ccc(F)cc2N=C(N[C@H]2CCN(C(=O)OC(C)(C)C)C2)c2cc(Cl)ccc21				
> 40				1.1	> 40	CCN1c2ccc(F)cc2N=C(N[C@H]2CCN(C(=O)NC(C)(C)C)C2)c2cc(Cl)ccc21	< 4			
		12				CN1CCN(C2=Nc3cc(F)ccc3Nc3ccc(F)cc32)CC1		0.006	0.001	IC50 [9]: 54 µM
						Oc1ccc2ccccc2c1SSc1c(O)ccc2ccccc12				IC50 [10]: 2.5 µM; IC50 [11]: > 10 µM; IC50 [12]: > 10 µM; IC50 [13]: > 10 µM
> 40	0.34	0.323	> 40	> 40	> 40	CCN1c2ccc(F)cc2N=C(N2CCN(C)CC2)c2cc(Cl)ccc21				

Structure (SMILES)	Kd [1] [µM]	Kd [2] [µM]	IC50 [3] [µM]	Kd [4] [µM]	Kd [5] [µM]	Kd [6] [µM]	solubility [7] [µM]	IC50 [8] [µM]	IC50 (Histamine H1 receptor) [µM]	also measured
CC(C)NC(=O)N1CC[C@H](NC2=Nc3cc(F)ccc3N(CC(F)F)c3ccc(Cl)cc32)C1					0.4		55 (≈ 26.4 µg/mL)	> 30	> 30	inhibition [14]: Active; inhibition [15]: Active; half-life [16]: 3.5 min; INH (Cytochrome P450 3A4): 13.2 µM; INH (Cytochrome P450 2D6): > 20 µM; permeability [17]: permeable; Papp A→B [18]: 0.428 ×10⁻⁶ cm/s; solubility [19]: > 1000 µM; INH (Cytochrome P450 2C9): 16.7 µM; inhibition [20]: Active; growth inhibition (GI) (SU.86.86 [21]): Active; growth inhibition (GI) (SU.86.86 [22]): Active
